Reference: ChEMBL document CHEMBL4382192, “Discovery of a potent dual ALK and EGFR T790M inhibitor” (Eur J Med Chem, 2017)

How the values were obtained:
[1] = target: Serine/threonine-protein kinase BRSK1 (Homo sapiens) (UniProt Q8TDC3); experiment: Binding affinity to wild-type human partial length BRSK1 (M1 to E754 residues) expressed in bacterial expression system assessed as residual binding level at 1 uM by Kinomescan method relative to control
[2] = target: Serine/threonine-protein kinase 36 (Homo sapiens) (UniProt Q9NRP7); experiment: Binding affinity to wild-type human partial length STK36 (M1 to T271 residues) expressed in bacterial expression system assessed as residual binding level at 1 uM by Kinomescan method relative to control
[3] = target: Calcium-dependent protein kinase 1 (Plasmodium falciparum) (UniProt P62344); experiment: Binding affinity to wild-type Plasmodium falciparum full length CDPK1 (M1 to S524 residues) expressed in mammalian expression system assessed as residual binding level at 1 uM by Kinomescan method relative to control
Sequence of Calcium-dependent protein kinase 1 (Plasmodium falciparum) (P62344 2-524 limits assumed): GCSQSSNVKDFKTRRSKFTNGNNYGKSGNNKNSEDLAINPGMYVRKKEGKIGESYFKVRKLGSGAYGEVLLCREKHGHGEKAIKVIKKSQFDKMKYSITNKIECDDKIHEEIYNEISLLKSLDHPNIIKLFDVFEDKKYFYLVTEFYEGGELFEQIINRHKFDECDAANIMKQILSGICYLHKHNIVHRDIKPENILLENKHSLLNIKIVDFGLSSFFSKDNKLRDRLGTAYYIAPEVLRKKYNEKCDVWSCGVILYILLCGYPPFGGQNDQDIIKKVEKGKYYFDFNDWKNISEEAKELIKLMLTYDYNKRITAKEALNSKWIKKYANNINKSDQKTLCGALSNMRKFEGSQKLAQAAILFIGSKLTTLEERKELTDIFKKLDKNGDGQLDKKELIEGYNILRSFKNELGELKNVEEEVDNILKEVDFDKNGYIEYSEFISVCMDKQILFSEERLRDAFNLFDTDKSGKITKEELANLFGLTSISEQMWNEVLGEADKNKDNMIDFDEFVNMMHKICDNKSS

[4] = target: Cyclin-dependent kinase 7 (Homo sapiens) (UniProt P50613); experiment: Binding affinity to wild-type human full length CDK7 (M1 to L344 residues) expressed in mammalian expression system assessed as residual binding level at 1 uM by Kinomescan method relative to control
Sequence of Cyclin-dependent kinase 7 (Homo sapiens) (P50613 whole entry, the tested form may be a part): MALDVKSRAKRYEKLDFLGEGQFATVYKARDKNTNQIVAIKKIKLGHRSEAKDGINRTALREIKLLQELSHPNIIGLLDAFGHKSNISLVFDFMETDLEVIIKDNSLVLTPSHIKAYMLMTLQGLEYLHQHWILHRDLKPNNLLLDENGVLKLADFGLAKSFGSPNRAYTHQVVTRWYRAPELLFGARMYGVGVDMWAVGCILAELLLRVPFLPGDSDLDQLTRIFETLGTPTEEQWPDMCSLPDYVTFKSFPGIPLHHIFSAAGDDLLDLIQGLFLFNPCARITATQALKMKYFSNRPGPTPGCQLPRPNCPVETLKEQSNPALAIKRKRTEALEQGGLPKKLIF

[5] = target: Ribosomal protein S6 kinase beta-1 (Homo sapiens) (UniProt P23443); experiment: Binding affinity to wild-type human partial length S6K1 (M1 to S421 residues) expressed in mammalian expression system assessed as residual binding level at 1 uM by Kinomescan method relative to control
[6] = target: Mitogen-activated protein kinase kinase kinase 2 (Homo sapiens) (UniProt Q9Y2U5); experiment: Binding affinity to wild-type human partial length MAP3K2 (S315 to H619 residues) expressed in mammalian expression system assessed as residual binding level at 1 uM by Kinomescan method relative to control
Sequence of Mitogen-activated protein kinase kinase kinase 2 (Homo sapiens) (Q9Y2U5 whole entry, the tested form may be a part): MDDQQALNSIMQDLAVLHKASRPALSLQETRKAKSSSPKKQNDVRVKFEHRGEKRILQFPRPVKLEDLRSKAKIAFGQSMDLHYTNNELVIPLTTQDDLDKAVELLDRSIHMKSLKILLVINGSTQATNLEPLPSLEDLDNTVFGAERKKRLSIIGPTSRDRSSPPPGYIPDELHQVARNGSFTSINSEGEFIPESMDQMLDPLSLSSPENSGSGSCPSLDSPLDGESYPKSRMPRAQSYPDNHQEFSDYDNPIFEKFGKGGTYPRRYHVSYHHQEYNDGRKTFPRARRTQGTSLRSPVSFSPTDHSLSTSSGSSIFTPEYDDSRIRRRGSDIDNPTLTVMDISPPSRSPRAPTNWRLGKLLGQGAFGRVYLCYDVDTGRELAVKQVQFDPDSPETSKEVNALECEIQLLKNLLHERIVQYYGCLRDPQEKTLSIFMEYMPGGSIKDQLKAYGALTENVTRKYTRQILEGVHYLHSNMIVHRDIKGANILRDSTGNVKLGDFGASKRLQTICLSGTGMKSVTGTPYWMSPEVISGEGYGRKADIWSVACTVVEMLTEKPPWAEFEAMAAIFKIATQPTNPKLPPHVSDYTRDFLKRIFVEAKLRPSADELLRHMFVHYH

[7] = target: Dual specificity protein kinase CLK1 (Homo sapiens) (UniProt P49759); experiment: Binding affinity to wild-type human full length CLK1 (M1 to I484 residues) expressed in bacterial expression system assessed as residual binding level at 1 uM by Kinomescan method relative to control
[8] = target: Vascular endothelial growth factor receptor 1 (Homo sapiens) (UniProt P17948); experiment: Binding affinity to wild-type human partial length FLT1 (R781 to F1239 residues) expressed in bacterial expression system assessed as residual binding level at 1 uM by Kinomescan method relative to control
Sequence of Vascular endothelial growth factor receptor 1 (Homo sapiens) (P17948 whole entry, the tested form may be a part): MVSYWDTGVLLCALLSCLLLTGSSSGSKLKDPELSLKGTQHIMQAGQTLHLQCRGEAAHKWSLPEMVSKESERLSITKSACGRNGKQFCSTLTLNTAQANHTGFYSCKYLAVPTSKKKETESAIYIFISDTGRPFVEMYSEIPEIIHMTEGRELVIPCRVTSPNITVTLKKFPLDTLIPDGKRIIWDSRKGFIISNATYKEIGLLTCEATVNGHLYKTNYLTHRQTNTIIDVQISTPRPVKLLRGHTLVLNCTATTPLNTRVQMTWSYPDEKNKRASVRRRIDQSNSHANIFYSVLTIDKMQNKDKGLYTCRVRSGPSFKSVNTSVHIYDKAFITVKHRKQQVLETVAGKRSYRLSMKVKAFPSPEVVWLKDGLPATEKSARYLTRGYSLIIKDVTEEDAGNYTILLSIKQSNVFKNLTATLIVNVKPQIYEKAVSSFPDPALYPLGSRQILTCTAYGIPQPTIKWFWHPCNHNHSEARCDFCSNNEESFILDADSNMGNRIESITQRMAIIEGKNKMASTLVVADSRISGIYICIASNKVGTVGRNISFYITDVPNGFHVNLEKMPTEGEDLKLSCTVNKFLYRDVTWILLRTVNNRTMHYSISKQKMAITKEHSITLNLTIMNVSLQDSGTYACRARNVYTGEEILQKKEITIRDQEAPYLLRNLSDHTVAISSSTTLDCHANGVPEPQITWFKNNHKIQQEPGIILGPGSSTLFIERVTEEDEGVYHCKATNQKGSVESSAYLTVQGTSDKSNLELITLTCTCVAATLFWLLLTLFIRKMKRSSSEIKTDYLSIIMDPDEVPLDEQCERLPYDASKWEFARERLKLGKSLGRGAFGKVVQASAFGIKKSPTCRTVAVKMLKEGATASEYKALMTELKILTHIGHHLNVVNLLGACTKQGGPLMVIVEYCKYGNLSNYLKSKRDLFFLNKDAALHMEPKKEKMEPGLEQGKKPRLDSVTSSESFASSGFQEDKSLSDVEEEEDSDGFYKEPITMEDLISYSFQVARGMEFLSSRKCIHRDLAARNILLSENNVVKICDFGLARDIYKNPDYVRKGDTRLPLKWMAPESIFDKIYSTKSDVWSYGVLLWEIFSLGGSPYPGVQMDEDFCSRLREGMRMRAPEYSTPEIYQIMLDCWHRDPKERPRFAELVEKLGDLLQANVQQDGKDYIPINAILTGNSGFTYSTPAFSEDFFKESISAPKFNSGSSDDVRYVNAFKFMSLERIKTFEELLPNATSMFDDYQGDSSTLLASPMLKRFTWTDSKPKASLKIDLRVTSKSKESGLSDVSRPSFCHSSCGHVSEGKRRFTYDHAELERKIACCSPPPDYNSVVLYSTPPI

[9] = AUClast in mouse at 10 mg/kg, po; assay type: ADME, organism-based; set-up: dose 10 mg/kg, time 0 - last, route oral; details: in vivo
[10] = target: Serine/threonine-protein kinase TAO2 (Homo sapiens) (UniProt Q9UL54); experiment: Binding affinity to wild-type human partial length TAOK2 (M1 to A320 residues) expressed in mammalian expression system assessed as residual binding level at 1 uM by Kinomescan method relative to control
Sequence of Serine/threonine-protein kinase TAO2 (Homo sapiens) (Q9UL54 whole entry, the tested form may be a part): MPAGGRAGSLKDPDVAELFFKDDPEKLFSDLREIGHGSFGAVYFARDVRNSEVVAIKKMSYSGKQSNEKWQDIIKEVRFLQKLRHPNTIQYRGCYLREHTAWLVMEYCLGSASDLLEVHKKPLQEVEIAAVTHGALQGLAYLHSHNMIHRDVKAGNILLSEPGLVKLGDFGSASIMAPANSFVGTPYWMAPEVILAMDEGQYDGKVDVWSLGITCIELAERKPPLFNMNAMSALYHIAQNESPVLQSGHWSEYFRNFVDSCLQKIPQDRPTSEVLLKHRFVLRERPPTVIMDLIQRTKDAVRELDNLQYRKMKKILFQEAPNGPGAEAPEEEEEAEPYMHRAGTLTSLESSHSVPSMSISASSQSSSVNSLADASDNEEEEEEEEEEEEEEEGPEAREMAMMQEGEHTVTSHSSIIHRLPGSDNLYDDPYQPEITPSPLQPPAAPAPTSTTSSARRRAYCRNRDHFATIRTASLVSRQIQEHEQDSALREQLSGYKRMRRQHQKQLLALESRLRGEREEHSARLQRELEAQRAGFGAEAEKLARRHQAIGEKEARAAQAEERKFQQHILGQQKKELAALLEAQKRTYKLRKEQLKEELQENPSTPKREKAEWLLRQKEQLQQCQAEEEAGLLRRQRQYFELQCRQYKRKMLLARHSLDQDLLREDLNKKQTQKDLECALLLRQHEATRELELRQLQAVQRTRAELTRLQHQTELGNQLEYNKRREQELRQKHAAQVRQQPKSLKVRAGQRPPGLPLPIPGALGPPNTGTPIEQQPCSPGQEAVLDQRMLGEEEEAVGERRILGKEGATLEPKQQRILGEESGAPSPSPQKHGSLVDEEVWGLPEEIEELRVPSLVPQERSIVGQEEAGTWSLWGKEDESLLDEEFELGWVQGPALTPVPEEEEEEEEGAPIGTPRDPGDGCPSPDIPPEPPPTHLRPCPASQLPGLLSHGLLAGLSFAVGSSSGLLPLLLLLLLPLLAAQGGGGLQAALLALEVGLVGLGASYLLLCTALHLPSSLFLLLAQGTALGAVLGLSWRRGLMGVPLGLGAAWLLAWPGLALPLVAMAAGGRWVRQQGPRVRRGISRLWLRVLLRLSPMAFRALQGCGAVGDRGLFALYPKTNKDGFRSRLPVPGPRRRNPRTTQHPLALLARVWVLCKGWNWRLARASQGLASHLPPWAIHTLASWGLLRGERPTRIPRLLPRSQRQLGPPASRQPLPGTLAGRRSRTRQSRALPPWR

[11] = target: Ephrin type-B receptor 4 (Homo sapiens) (UniProt P54760); experiment: Binding affinity to wild-type human partial length EPHB4 (H585 to G892 residues) expressed in bacterial expression system assessed as residual binding level at 1 uM by Kinomescan method relative to control
[12] = target: Cyclin-dependent kinase 11A (Homo sapiens) (UniProt Q9UQ88); experiment: Binding affinity to wild-type human partial length CDC2L2 (D391 to K730 residues) expressed in bacterial expression system assessed as residual binding level at 1 uM by Kinomescan method relative to control
CYP3A4 = CYP3A4 (Homo sapiens, UniProt P08684); experiment: Residual activity of CYP3A4 in human liver microsomes at 10 uM using midazolam 1-hydroxylase as substrate preincubated for 5 mins followed by NADPH addition measured after 15 mins by LC/MS/MS analysis relative to control; details: probe midazolam (1-hydroxylation)
[13] = target: STE20/SPS1-related proline-alanine-rich protein kinase (Homo sapiens) (UniProt Q9UEW8); experiment: Binding affinity to wild-type human partial length STK39 (P43 to I357 residues) expressed in mammalian expression system assessed as residual binding level at 1 uM by Kinomescan method relative to control
[14] = system: ALK tyrosine kinase receptor (Homo sapiens), Q9UM73 [C1156Y]; experiment: Binding affinity to wild-type human partial length ALK C1156Y mutant (I1088 to E1409 residues) expressed in mammalian expression system assessed as residual binding level at 1 uM by Kinomescan method relative to control
[15] = target: Receptor tyrosine-protein kinase erbB-3 (Homo sapiens) (UniProt P21860); experiment: Binding affinity to wild-type human partial length ERBB3 (G684 to A987 residues) expressed in mammalian expression system assessed as residual binding level at 1 uM by Kinomescan method relative to control
[16] = target: Serine/threonine-protein kinase 24 (Homo sapiens) (UniProt Q9Y6E0); experiment: Binding affinity to wild-type human partial length MST3 (A30 to S311 residues) expressed in bacterial expression system assessed as residual binding level at 1 uM by Kinomescan method relative to control
Sequence of Serine/threonine-protein kinase 24 (Homo sapiens) (Q9Y6E0 whole entry, looked up, the tested form may be a part): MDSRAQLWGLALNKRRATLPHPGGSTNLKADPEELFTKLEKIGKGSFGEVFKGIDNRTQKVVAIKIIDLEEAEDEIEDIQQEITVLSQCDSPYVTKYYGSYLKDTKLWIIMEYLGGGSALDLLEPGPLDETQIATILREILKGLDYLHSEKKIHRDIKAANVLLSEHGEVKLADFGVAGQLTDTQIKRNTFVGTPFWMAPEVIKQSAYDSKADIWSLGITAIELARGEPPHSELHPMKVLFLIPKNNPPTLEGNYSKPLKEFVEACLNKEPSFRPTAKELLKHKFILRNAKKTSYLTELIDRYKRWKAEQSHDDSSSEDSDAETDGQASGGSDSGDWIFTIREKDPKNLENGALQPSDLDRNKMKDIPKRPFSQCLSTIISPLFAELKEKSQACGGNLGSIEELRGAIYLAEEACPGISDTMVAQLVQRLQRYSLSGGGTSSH

[17] = target: Phosphatidylinositol 5-phosphate 4-kinase type-2 gamma (Homo sapiens) (UniProt Q8TBX8); experiment: Binding affinity to wild-type human partial length PIP5K2C (M1 to A421 residues) expressed in mammalian expression system assessed as residual binding level at 1 uM by Kinomescan method relative to control
[18] = target: Death-associated protein kinase 3 (Homo sapiens) (UniProt O43293); experiment: Binding affinity to wild-type human partial length DAPK3 (M1 to A277 residues) expressed in bacterial expression system assessed as residual binding level at 1 uM by Kinomescan method relative to control
[19] = target: Serine/threonine-protein kinase OSR1 (Homo sapiens) (UniProt O95747); experiment: Binding affinity to wild-type human full length OSR1 (M1 to S527 residues) expressed in mammalian expression system assessed as residual binding level at 1 uM by Kinomescan method relative to control
Method in brief: (§1)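 Single-point kinome-wide KINOMEscan binding panel, test compound at 1 μM, run by the provider's standard protocol.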

[20] = target: Tyrosine-protein kinase JAK1 (Homo sapiens) (UniProt P23458); experiment: Binding affinity to wild-type human partial length JAK1 JH1 catalytic domain (V856 to K1154 residues) expressed in bacterial expression system assessed as residual binding level at 1 uM by Kinomescan method relative to control
[21] = target: Calcium/calmodulin-dependent protein kinase type 1 (Homo sapiens) (UniProt Q14012); experiment: Binding affinity to wild-type human full length CAMK1 (M1 to L370 residues) expressed in bacterial expression system assessed as residual binding level at 1 uM by Kinomescan method relative to control
[22] = target: Serine/threonine-protein kinase MAK (Homo sapiens) (UniProt P20794); experiment: Binding affinity to wild-type human partial length MAK (M1 to P314 residues) expressed in bacterial expression system assessed as residual binding level at 1 uM by Kinomescan method relative to control
[23] = Tmax in mouse at 10 mg/kg, po; assay type: ADME, organism-based; details: in vivo
[24] = target: Phosphorylase b kinase gamma catalytic chain, skeletal muscle/heart isoform (Homo sapiens) (UniProt Q16816); experiment: Binding affinity to wild-type human full length PHKG1 (M1 to Y387 residues) expressed in bacterial expression system assessed as residual binding level at 1 uM by Kinomescan method relative to control; method in brief: as §1
Sequence of Phosphorylase b kinase gamma catalytic chain, skeletal muscle/heart isoform (Homo sapiens) (Q16816 whole entry, looked up, the tested form may be a part, canonical isoform): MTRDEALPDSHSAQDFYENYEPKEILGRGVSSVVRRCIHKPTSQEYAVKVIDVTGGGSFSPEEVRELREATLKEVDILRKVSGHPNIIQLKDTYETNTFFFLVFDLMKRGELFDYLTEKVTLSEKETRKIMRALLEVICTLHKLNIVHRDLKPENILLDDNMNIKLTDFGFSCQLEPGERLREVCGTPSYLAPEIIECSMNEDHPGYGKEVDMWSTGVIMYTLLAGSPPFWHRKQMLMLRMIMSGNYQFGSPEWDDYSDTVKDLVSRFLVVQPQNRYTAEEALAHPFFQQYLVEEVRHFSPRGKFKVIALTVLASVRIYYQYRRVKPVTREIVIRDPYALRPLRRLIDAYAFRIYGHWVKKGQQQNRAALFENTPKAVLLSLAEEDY

Compound `C=CC(=O)Nc1cc(Nc2ncc(Cl)c(Nc3ccccc3S(=O)(=O)C(C)C)n2)c(OC)cc1N(C)CCN(C)C` has an Activity [1] of 49%, an Activity [2] of 88% and an Activity [3] of 93%. It also gave an Activity [4] of 21%, an Activity [5] of 94% and an Activity [6] of 32%. The Activity [7] was 6.9%, the Activity [8] was 47% and the AUC(0-t) [9] was 1550 ng·h/mL. For the same compound, the Activity [10] was 52%, the Activity [11] was 76% and the Activity [12] was 78%. For the same compound, the Activity at […], 10 µM (CYP3A4) was 44%, the Activity [13] was 20% and the Activity [14] was 0.2%. For the same compound, the Activity [15] was 91%, the Activity [16] was 39% and the Activity [17] was 90%. The Activity [18] was 39%, the Activity [19] was 16% and the Activity [20] was 78%. The Activity [21] was 40%, the Activity [22] was 100% and the Tmax [23] was 1.17 h. It also gave an Activity [24] of 24%.
